Shown are actives, neighbours in structure and some others; about 2.1% of the full set was active somewhere.
Runt-CBFb FRET – inhibitors of human RUNX1 Runt domain binding to CBFb | Q01196+Q13951 | Cerulean-Runt/Venus-CBFb FRET ratio 530/480, 1 h | inhibition, % at 20 µM | 220,000 tested, 0.46% active;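 active means inhibition over about 50% at 20 µM in the single-dose screen, limit read from the data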;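 further: 0% = DMSO wells and 100% = excess unlabeled CBFb competitor control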
Target sequence (Q01196 whole entry, looked up, the tested form may be a part): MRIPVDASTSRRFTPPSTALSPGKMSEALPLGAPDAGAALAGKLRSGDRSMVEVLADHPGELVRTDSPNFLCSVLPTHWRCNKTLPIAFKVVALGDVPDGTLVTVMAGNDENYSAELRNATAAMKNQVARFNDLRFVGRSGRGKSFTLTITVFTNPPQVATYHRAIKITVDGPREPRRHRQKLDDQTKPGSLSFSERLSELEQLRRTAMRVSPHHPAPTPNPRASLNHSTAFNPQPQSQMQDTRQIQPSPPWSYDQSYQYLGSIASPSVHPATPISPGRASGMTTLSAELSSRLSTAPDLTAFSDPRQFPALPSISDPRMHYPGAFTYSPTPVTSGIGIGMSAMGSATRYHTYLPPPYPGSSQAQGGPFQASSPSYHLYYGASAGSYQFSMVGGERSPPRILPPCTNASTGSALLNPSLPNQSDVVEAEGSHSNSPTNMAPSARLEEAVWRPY
Target sequence (Q13951 whole entry, looked up, the tested form may be a part): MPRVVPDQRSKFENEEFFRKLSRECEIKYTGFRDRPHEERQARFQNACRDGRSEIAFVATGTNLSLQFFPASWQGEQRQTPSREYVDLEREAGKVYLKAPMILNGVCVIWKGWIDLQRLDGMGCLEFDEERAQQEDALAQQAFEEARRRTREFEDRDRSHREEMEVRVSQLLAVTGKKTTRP
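System: Cerulean-labeled Runt domain protein | Quantity: 100 nM of each labeled protein | Schedule: 1 h compound exposure, room temperature | Detection: Fluorescence energy transfer, 422 nm excitation, 530/480 nm emission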
m-calpain inh – blocks pig calpain II enzyme activity; purified calpain II, fluorogenic peptide substrate, 30 min; inhibition, % at 16 µM; 220,000 tested, 0.37% active; AID 1236;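 active means inhibition above about 50%, limit read from the data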
Runt-SMMHC FRET – blocks binding of human RUNX1 Runt domain to CBFb-SMMHC; Cerulean-Runt/Venus-CBFb-SMMHC FRET ratio 530/480, 1 h; inhibition, % at 20 µM; 220,000 tested, 0.74% active; AID 1434;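 active means mean inhibition across duplicate retests at 20 µM reaching about 50%, limit read from the data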;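 further: 0% = DMSO wells and 100% = wells with excess untagged CBFb-SMMHC; inhibitors lower the FRET ratio by blocking Runt binding to CBFb-SMMHC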
RanGTP-Impb inh – inhibitors of RanGTP-importin-beta interaction, primary screen, biochemical, FRET, CFP-Ran, YFP-importin-beta, homogeneous. inhibition, % (no concentration beside the values). 300,000 tested, 1.1% active. AID 2216. cell-free CFP-Ran/YFP-importin-beta FRET ratio;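 active means more than half of the replicate wells show a fall in the fluorescence ratio signal beyond about 16%, limit read from the data, passing the limit was not always enough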;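 further: 0% = DMSO wells and 100% = Ran loaded with GDP instead of GTP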
FAS TE block – blocks the thioesterase domain of human fatty acid synthase; P49327; recombinant FAS-TE, OMFH fluorogenic substrate, fluorescence endpoint; inhibition, % at 15 µM; 360,000 tested, 0.67% active;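 active means compounds whose normalised, plate-corrected inhibition of enzyme fluorescence in the single-dose primary screen is 50% or more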;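 further: 0% = DMSO with enzyme and 100% = substrate without enzyme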
* marks the source's active call; other numbers are inactive results; i = inactive; / = no result given; + = active, no number.

SMILES	Runt-CBFb FRET	m-calpain inh	Runt-SMMHC FRET	RanGTP-Impb inh	FAS TE block
CC1CCN(Cc2cc(=O)oc3cc(O)c(Cl)cc23)CC1	/	/	/	118*	-5
CCOC(=O)[C@H]1O[C@@H]1C(=O)N[C@@H](CC(C)C)C(=O)NCCC(C)C	2	97*	-1	8	-1
CCOC(=O)C1=C(CSc2nc3c(cc2C#N)CCC3)OC(N)=C(C#N)C1c1ccccc1 (centres undefined)	/	-40	30	12	20
O=P(CCCCCCCCCP(=O)(c1ccccc1)c1ccccc1)(c1ccccc1)c1ccccc1	-3	57*	-10	-2	6
[N-]=[N+]=CC(=O)C(c1ccccc1)(c1ccccc1)c1ccccc1	-2	-11	0	-4	-7
O=C(c1cccc([N+](=O)[O-])c1)N1CCN(c2ccccn2)CC1	-2	-3	-2	-6	-2
CC(OC(=O)c1nc(Cl)ccc1Cl)C(=O)NCc1ccccc1 (centres undefined)	/	/	/	/	-2
O=Cc1cn(-c2ccccc2)nc1-c1cc2cc(O)ccc2oc1=O	94*	-479	57*	40*	-6
CCc1c(C)sc(NC(=O)c2cccs2)c1C#N	-2	-32	-10	1	-6
O=C/C(=C\Nc1ccc(Cl)cn1)c1nc2cc(Cl)ccc2o1	-19	-61	-40	8	-13
N#Cc1ccc(-n2c(-c3ccccc3)nnc2-c2ccccc2)cc1C#N	0	-38	2	0	43
CNc1sc(C(=O)c2cccs2)c(N)c1-c1nc2ccccc2s1	8	-33	76*	-1	17
Fc1ccccc1N1CCN(C(c2cccs2)c2nnnn2CCc2ccccc2)CC1 (centres undefined)	0	55*	2	/	24
Cc1c(O)ccc2c(CC(=O)N[C@@H](Cc3ccc(O)cc3)C(=O)O)cc(=O)oc12	/	/	/	52*	-7
COc1ccc(OC)c(N2C(=NC(=O)C3CCCCC3)SC3CS(=O)(=O)CC32)c1 (centres undefined)	/	/	/	2	12
Cn1cccc1/C=C1\Cc2ccccc2C1=O	19	-9	33	75*	1
Fc1ccc(C2CC(c3ccco3)=NN2c2ccccc2)cc1 (centres undefined)	0	-94	0	5	25
O=C(Nc1ccc2c(c1)OCO2)c1ccc([N+](=O)[O-])cc1[N+](=O)[O-]	/	/	/	-1	1
O=S(=O)(c1ccccc1)c1cnn(-c2ccccc2)c1-c1ccc(F)cc1	0	-9	4	4	24
CCOC(=O)C1(C)CCCN(C(=O)c2ccccc2OC(F)(F)F)C1 (centres undefined)	/	/	/	/	-8
COc1ccc(N2CCN(c3ncnc4c3[nH]c3ccccc34)CC2)cc1	-2	15	-2	19*	2
CCOC(=O)/C(=C/c1ccc(N2CCC(c3ccccc3)=N2)cc1)C(C)=O	5	-455	79*	-2	-17
O=C1c2ccccc2C(=O)c2c1cccc2N1CCCC1	5	51*	-1	0	24
Cc1ccc(C(=O)O)cc1N1C(=O)c2cccc3cc(Br)cc(c23)C1=O	3	66*	65	-14	-3
Cc1ccc(Oc2nc3ccccn3c(=O)c2/C=C(\C#N)C(=O)NC2CCS(=O)(=O)C2)cc1 (centres undefined)	73*	-145	82*	29*	-1
SMILES	Runt-CBFb FRET	m-calpain inh	Runt-SMMHC FRET	RanGTP-Impb inh	FAS TE block
COc1ccc2nc3ccccc3nc2c1	1	-216	86*	38*	1
O=C(CCS(=O)(=O)c1ccc(Cl)cc1)Nc1nc(-c2ccncc2)cs1	/	/	/	3	-3
Cc1ccc(S(=O)(=O)c2cc3c(=O)n4ccccc4nc3n(Cc3ccco3)c2=N)cc1	19	i	/	104*	29
CC(=O)N1CCc2c(sc(NC(=O)CN3C(=O)CCC3=O)c2C(N)=O)C1	6	-416	21	23*	-5
CCOC(=O)c1c(NC(=O)C(F)(OC)C(F)(F)F)sc2c1CCN(C)C2 (centres undefined)	84*	-48	62*	76*	-12
CCS(=O)(=O)N1CCN=C1SCc1ccc(F)cc1	/	/	/	1	-4
CN1Cc2sc(NC(=S)NC(=O)c3ccccc3)c(C#N)c2CC1(C)C	14	-41	67*	145*	/
CC(=O)CSc1nc(N)c(C#N)c(-c2cccs2)c1C#N	0	12	-2	-1	0
OCC(Cc1ccccc1)Nc1c2ccccc2nc2ccccc12 (centres undefined)	61*	-109	59*	118*	-1
O=C(c1ccccc1Cc1ccccc1)N1CCN(S(=O)(=O)c2ccccc2[N+](=O)[O-])CC1	/	/	/	-1	20
Cc1cc(NC(=O)CSc2nc3cc(C(=O)NCCCOC(C)C)ccc3c(=O)n2Cc2ccco2)no1	-1	61*	-4	9	-7
COc1ccc(NC(=O)c2ccc(-n3cnnn3)cc2)c([N+](=O)[O-])c1	/	/	/	-1	1
Cn1c(N)c(C(=O)COC(=O)/C=C/c2cccc(Cl)c2)c(=O)n(C)c1=O	/	/	/	/	1
NCc1ccccc1CS(=O)(=O)N1CCOCC1	/	/	/	/	-11
CCOc1ccc2nc(NCCCNS(=O)(=O)c3ccccc3)c(C#N)cc2c1	80*	-228	61*	134*	10
CCOC(=O)C1=C(CSc2nc3c(cc2C#N)CN(C)CC3)OC(N)=C(C#N)C1c1ccccc1 (centres undefined)	45	-165	104*	32*	5
C[C@@H]1CN([C@H](C)CO)S(=O)(=O)c2ccc(Br)cc2O[C@H]1CN(C)C(=O)C1CCCCC1	/	/	/	/	2
O=[N+]([O-])c1ccccc1NCCNc1ncc(C(F)(F)F)cc1Cl	-8	10	-16	2	19
O=C(CNC(=S)N(Cc1ccccc1)Cc1ccccc1F)NCc1ccc(Cl)cc1	0	33	-1	0	32
Cc1ccccc1Cn1c(=O)n(CC2CCC(C(=O)NCCc3ccccc3)CC2)c(=O)c2ccccc21 (centres undefined)	0	66*	-1	4	-9
CCCn1nc(C(=O)NCC2COc3ccccc3O2)c2ccccc2c1=O (centres undefined)	/	/	/	/	18
Cc1ccc2nc3c(cc(C(=O)NCCc4ccccc4)c(=N)n3CCN3CCOCC3)c(=O)n2c1	/	/	/	159*	1
Cc1cc(=O)oc2cc(NC(=O)c3cc(F)ccc3F)ccc12	/	/	/	/	-7
O=[N+]([O-])c1cccc(/C=N\N=C2c3ccccc3-c3ccccc32)c1O	-4	61*	-12	-1	36
O=Cc1cn(-c2ccccc2)nc1-c1cc2c(ccc3ccccc32)oc1=O	-41	-408	20	/	-3
COCCCn1c(=N)c(C(=O)NC2CCCCC2)cc2c(=O)n3ccccc3nc21	5	i	83*	192*	-6
Cc1ccc(S(=O)(=O)Nc2ccc(Nc3ccccc3)cc2)cc1	/	/	/	-4	35
